Reference: ChEMBL document CHEMBL4819134, “Design, synthesis and biological evaluation of imidazopyridazine derivatives containing isoquinoline group as potent MNK1/2 inhibitors” (Bioorg Med Chem, 2021)
pIC50: −log10 of the molar value.

Assays:
[1] = biological target: T1, MAP kinase-interacting serine/threonine-protein kinase 1 (Homo sapiens, UniProt Q9BUB5); assay: Inhibition of N-terminal GST-fused human full length recombinant MNK1 (1 to 424 residues) expressed in baculovirus-infected Sf21 cells using TATKSGSTTKNR as substrate preincubated with enzyme and substrate for 10 mins followed by ATP addition and measured after 40 mins by ADP-glo luminescence assay
Target sequence in this assay (Q9BUB5 whole entry, the tested form may be a part): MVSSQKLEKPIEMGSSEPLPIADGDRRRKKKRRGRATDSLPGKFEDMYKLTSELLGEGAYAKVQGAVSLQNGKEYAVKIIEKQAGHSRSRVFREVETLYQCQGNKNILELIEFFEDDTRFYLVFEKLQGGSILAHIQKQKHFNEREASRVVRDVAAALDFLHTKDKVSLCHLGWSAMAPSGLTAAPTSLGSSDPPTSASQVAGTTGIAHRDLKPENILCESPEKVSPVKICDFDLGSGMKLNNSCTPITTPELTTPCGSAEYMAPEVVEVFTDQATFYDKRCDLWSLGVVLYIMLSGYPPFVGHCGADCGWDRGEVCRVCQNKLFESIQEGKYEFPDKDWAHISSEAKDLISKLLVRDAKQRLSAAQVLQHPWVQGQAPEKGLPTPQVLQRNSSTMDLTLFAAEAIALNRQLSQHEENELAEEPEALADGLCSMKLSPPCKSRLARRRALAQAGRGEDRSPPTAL

[2] = biological target: T2, MAP kinase-interacting serine/threonine-protein kinase 2 (Homo sapiens, UniProt Q9HBH9); assay: Inhibition of N-terminal GST-fused human full length recombinant MNK2 (1 to 465 residues) expressed in baculovirus-infected Sf21 cells using TATKSGSTTKNR as substrate preincubated with enzyme and substrate for 10 mins followed by ATP addition and measured after 40 mins by ADP-glo luminescence assay
Target sequence in this assay (Q9HBH9 whole entry, the tested form may be a part): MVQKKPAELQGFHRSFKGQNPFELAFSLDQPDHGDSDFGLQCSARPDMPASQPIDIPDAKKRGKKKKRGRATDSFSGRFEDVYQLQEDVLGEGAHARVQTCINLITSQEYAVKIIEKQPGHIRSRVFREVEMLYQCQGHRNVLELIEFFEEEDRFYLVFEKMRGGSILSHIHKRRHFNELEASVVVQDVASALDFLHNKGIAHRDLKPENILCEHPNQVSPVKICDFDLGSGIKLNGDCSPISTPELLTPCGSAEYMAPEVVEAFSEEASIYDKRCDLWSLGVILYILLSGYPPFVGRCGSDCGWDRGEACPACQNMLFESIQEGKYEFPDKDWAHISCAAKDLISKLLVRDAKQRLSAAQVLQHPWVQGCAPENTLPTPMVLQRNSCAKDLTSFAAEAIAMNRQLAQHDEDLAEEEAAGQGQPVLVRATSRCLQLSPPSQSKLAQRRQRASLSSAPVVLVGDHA

[3] = biological target: T1, MAP kinase-interacting serine/threonine-protein kinase 1; details: Sf21, dose 500.0 nM, time 50.0 min
Target sequence in this assay (Q9BUB5 whole entry, looked up, the tested form may be a part): as the sequence (Q9BUB5 whole entry, the tested form may be a part) above

[4] = biological target: T2, MAP kinase-interacting serine/threonine-protein kinase 2; details: Sf21, dose 500.0 nM, time 50.0 min
Target sequence in this assay (Q9HBH9 whole entry, looked up, the tested form may be a part): as the sequence (Q9HBH9 whole entry, the tested form may be a part) above

[5] = tested on: TMD8; assay: Antiproliferative activity against human TMD8 cells assessed as reduction in cell viability incubated for 72 hrs by MTT assay; type: functional, cell-based; details: TMD8, 72 h
How it was run: (§1)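 Lymphoma cells seeded and grown 12 h, then exposed to serial compound concentrations in medium with 1‰ DMSO, each in triplicate, for 72 h. DMSO-only control. Viability read by MTT and normalized to DMSO control. IC50 derived by Logit method, mean ± SD of three independent determinations.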

[6] = tested on: DOHH-2; assay: Antiproliferative activity against human DOHH-2 cells assessed as reduction in cell viability incubated for 72 hrs by MTT assay; type: functional, cell-based; details: DOHH-2, 72 h; how it was run: as §1
[7] = tested on: TMD8; assay: Induction of apoptosis in human TMD8 cells assessed as early apoptotic cells at 0.5 uM incubated for 24 hrs by AnnexinV-FITC/PE staining based flow cytometry (reference value: 4.35%); type: functional
How it was run: (§2)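 TMD-8 cells seeded at 1 × 10^5 per 2 mL well and treated 24 h at 0.25, 0.5 or 1 μM, with DMSO control. Cells washed twice in cold PBS and resuspended in binding buffer. Stained with annexin V-FITC for 15 min, then PI for 5 min, both at 37 °C in the dark. Analysed by flow cytometry.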

[8] = tested on: TMD8; assay: Induction of apoptosis in human TMD8 cells assessed as viable cells at 0.5 uM incubated for 24 hrs by AnnexinV-FITC/PE staining based flow cytometry (reference value: 94.2%); type: functional; details: read-out: Activity; how it was run: as §2
[9] = tested on: TMD8; assay: Induction of apoptosis in human TMD8 cells assessed as necrotic cells at 0.25 uM incubated for 24 hrs by AnnexinV-FITC/PE staining based flow cytometry (reference value: 0%); type: functional; how it was run: as §2
[10] = tested on: TMD8; assay: Induction of apoptosis in human TMD8 cells assessed as late apoptotic cells at 0.25 uM incubated for 24 hrs by AnnexinV-FITC/PE staining based flow cytometry (reference value: 1.44%); type: functional; how it was run: as §2
[11] = tested on: TMD8; assay: Induction of apoptosis in human TMD8 cells assessed as early apoptotic cells at 0.25 uM incubated for 24 hrs by AnnexinV-FITC/PE staining based flow cytometry (reference value: 4.35%); type: functional; how it was run: as §2
[12] = biological target: Tyrosine-protein kinase BTK (Homo sapiens) (UniProt Q06187); assay: Inhibition of BTK (unknown origin) at 500 nM
Sequence of Tyrosine-protein kinase BTK (Homo sapiens) (Q06187 whole entry): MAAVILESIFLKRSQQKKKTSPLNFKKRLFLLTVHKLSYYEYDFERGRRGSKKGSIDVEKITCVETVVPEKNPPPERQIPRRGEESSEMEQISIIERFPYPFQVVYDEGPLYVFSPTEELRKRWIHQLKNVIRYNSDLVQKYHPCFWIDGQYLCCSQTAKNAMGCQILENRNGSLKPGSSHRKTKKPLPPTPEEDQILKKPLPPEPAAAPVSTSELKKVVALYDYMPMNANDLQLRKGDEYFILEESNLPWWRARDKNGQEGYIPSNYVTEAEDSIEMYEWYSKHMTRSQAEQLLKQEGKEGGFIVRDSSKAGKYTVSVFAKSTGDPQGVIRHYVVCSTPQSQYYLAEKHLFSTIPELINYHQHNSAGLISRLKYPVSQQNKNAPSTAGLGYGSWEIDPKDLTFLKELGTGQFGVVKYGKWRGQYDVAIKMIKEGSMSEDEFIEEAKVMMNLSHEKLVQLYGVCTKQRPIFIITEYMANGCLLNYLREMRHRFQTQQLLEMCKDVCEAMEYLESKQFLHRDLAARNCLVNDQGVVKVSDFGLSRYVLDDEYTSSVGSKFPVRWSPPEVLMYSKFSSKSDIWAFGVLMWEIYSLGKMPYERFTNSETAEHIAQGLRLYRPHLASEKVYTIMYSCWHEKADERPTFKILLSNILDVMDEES

[13] = biological target: Cyclin-dependent kinase 1 (Homo sapiens) (UniProt P06493); assay: Inhibition of CDK1 (unknown origin) at 500 nM
Sequence of Cyclin-dependent kinase 1 (Homo sapiens) (P06493 whole entry, looked up): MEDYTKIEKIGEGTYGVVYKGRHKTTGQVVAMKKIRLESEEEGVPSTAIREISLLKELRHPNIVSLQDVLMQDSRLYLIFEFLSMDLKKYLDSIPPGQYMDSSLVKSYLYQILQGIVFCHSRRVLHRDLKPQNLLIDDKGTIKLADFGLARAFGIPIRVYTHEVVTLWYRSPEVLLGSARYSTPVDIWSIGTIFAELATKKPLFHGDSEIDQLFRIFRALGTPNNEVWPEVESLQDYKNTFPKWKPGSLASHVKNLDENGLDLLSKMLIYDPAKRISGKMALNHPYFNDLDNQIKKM

[14] = biological target: T3, Interleukin-1 receptor-associated kinase 4 (Homo sapiens) (UniProt Q9NWZ3); assay: Inhibition of IRAK4 (unknown origin) at 500 nM
T3 sequence (whole entry): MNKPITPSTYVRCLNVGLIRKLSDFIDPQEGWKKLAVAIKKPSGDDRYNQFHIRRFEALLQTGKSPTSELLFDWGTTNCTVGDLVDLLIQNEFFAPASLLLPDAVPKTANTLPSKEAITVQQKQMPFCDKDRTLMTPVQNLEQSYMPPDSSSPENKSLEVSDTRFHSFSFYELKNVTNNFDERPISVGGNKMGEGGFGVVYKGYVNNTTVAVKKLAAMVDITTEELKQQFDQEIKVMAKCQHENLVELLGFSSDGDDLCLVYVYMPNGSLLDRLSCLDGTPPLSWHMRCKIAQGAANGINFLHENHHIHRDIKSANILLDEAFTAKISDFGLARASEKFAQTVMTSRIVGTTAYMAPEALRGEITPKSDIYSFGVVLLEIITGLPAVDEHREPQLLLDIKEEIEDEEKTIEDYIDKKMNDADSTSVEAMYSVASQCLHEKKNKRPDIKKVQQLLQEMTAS

[15] = biological target: AMP-activated protein kinase, AMPK (Homo sapiens) (UniProt P54646+O43741+P54619+Q9UGJ0+Q9Y478+Q13131+Q9UGI9); assay: Inhibition of AMPK (unknown origin) at 500 nM; type: protein-complex assay
[16] = biological target: Tyrosine-protein kinase JAK1 (Homo sapiens) (UniProt P23458); assay: Inhibition of JAK1 (unknown origin) at 500 nM
Sequence of Tyrosine-protein kinase JAK1 (Homo sapiens) (P23458 whole entry): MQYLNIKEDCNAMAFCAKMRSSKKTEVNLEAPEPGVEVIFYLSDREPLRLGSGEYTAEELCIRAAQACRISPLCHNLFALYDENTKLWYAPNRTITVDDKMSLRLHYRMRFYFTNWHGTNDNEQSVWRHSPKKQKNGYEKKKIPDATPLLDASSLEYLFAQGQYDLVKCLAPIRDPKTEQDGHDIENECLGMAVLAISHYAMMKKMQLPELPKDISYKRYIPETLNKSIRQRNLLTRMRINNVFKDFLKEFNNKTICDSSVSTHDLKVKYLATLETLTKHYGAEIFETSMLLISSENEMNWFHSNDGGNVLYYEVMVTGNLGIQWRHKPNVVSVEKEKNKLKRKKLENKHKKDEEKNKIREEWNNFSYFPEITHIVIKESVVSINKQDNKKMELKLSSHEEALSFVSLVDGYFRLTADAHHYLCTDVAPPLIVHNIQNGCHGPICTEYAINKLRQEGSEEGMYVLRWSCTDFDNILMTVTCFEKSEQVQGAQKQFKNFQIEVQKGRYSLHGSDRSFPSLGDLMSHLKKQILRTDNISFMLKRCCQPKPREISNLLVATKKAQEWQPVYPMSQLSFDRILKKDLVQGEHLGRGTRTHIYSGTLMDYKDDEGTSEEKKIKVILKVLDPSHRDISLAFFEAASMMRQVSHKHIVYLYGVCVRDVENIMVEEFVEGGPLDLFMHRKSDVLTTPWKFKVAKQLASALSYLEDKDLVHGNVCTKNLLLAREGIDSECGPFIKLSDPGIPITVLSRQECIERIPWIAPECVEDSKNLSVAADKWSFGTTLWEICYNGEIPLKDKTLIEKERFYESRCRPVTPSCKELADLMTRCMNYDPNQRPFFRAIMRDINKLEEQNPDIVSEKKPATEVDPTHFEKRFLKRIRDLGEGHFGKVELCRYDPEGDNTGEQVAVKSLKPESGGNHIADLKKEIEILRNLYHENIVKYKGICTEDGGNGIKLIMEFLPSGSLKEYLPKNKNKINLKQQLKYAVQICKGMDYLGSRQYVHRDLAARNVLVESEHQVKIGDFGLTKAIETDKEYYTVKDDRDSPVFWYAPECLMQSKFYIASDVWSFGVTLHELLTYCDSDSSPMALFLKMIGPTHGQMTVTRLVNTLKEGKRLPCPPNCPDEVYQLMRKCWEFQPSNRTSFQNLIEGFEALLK

[17] = biological target: Macrophage colony-stimulating factor 1 receptor (Homo sapiens) (UniProt P07333); assay: Inhibition of CSF1R (unknown origin) at 500 nM
Sequence of Macrophage colony-stimulating factor 1 receptor (Homo sapiens) (P07333 whole entry): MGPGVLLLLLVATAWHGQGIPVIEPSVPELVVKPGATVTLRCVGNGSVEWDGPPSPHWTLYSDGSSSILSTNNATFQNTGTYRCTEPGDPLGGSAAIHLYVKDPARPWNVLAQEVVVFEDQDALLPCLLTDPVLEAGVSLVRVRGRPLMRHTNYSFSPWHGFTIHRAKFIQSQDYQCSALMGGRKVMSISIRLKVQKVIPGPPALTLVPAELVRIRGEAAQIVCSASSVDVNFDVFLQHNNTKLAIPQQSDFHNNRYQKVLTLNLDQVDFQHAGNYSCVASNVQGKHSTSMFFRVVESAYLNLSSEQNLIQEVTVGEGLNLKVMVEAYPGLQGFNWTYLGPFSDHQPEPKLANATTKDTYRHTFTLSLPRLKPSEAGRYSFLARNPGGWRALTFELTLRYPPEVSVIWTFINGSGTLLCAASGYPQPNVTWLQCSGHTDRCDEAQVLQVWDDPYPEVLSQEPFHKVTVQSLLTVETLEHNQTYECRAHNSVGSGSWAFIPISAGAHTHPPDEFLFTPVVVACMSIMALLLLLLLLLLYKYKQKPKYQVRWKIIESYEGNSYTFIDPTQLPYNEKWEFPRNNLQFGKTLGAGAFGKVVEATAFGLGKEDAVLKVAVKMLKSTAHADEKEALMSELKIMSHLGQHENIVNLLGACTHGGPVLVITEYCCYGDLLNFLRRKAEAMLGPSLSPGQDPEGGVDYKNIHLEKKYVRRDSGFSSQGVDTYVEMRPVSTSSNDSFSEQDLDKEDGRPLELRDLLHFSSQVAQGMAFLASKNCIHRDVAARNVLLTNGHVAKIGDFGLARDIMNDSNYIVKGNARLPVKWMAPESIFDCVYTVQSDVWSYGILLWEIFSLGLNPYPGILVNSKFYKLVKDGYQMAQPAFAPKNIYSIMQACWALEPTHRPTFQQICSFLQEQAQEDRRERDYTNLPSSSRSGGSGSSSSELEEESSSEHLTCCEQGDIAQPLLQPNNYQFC

[18] = tested on: TMD8; assay: Induction of apoptosis in human TMD8 cells assessed as viable cells at 0.25 uM incubated for 24 hrs by AnnexinV-FITC/PE staining based flow cytometry (reference value: 94.2%); type: functional; details: read-out: Activity; how it was run: as §2
[19] = tested on: TMD8; assay: Induction of apoptosis in human TMD8 cells assessed as late apoptotic cells at 0.5 uM incubated for 24 hrs by AnnexinV-FITC/PE staining based flow cytometry (reference value: 1.44%); type: functional; how it was run: as §2
[20] = tested on: TMD8; assay: Induction of apoptosis in human TMD8 cells assessed as necrotic cells at 0.5 uM incubated for 24 hrs by AnnexinV-FITC/PE staining based flow cytometry (reference value: 0%); type: functional; how it was run: as §2
[21] = tested on: TMD8; assay: Induction of apoptosis in human TMD8 cells assessed as viable cells at 1 uM incubated for 24 hrs by AnnexinV-FITC/PE staining based flow cytometry (reference value: 94.2%); type: functional; details: read-out: Activity; how it was run: as §2
[22] = tested on: TMD8; assay: Induction of apoptosis in human TMD8 cells assessed as early apoptotic cells at 1 uM incubated for 24 hrs by AnnexinV-FITC/PE staining based flow cytometry (reference value: 4.35%); type: functional; how it was run: as §2
[23] = tested on: TMD8; assay: Induction of apoptosis in human TMD8 cells assessed as late apoptotic cells at 1 uM incubated for 24 hrs by AnnexinV-FITC/PE staining based flow cytometry (reference value: 1.44%); type: functional; how it was run: as §2
[24] = tested on: TMD8; assay: Induction of apoptosis in human TMD8 cells assessed as necrotic cells at 1 uM incubated for 24 hrs by AnnexinV-FITC/PE staining based flow cytometry (reference value: 0%); type: functional; how it was run: as §2

SMILES | pIC50 [1] | pIC50 [2] | inhibition [3] [%] | inhibition [4] [%] | pIC50 [5] | pIC50 [6] | also measured
O=C(c1ccc(-c2ccc3ncc(-c4ccc5ncccc5c4)n3c2)cc1)N1CCOCC1 | 6.43 | 6.67 | 74.7 | 64 |  |  | 
O=C(c1ccc(-c2ccc3ncc(-c4ccc5cnccc5c4)n3c2)cc1)N1CCC(N2CCOCC2)CC1 | 8.40 | 8.49 | 87.8 | 77.7 | 5.37 | 5.12 | 
N[C@@H]1CCCN(C(=O)c2ccc(-c3ccc4ncc(-c5ccc6cnccc6c5)n4n3)cc2)C1 | 8.03 | 8.18 |  |  | 5.62 | 6.40 | 
N#Cc1ccc(-c2cnc3ccc(-c4ccc(C(=O)N5CCOCC5)cc4)cn23)cc1 [TINODASERTIB] |  |  |  |  | 5.67 | 5.79 | 
O=C(c1ccc(-c2ccc3ncc(-c4ccc5ncccc5c4)n3c2)cc1)N1CCNCC1 |  |  | 73.5 | 49.9 |  |  | 
O=C(c1ccc(-c2ccc3ncc(-c4cnc5ccccc5c4)n3c2)cc1)N1CCNCC1 | 7.17 | 7.29 | 70.7 | 68.1 |  |  | 
O=C(c1ccc(-c2ccc3ncc(-c4cnc5ccccc5c4)n3c2)cc1)N1CCC(N2CCCCC2)CC1 |  |  | 71 | 48.8 |  |  | 
O=C(c1ccc(-c2ccc3ncc(-c4ccc5ncccc5c4)n3c2)cc1)N1CCC(N2CCOCC2)CC1 |  |  | 49.8 | 34.9 |  |  | 
NC1CCN(C(=O)c2ccc(-c3ccc4ncc(-c5ccc6cnccc6c5)n4n3)cc2)CC1 | 7.84 | 7.80 |  |  | 5.68 | 6.27 | 
N[C@@H]1CCCN(C(=O)c2ccc(-c3ccc4ncc(-c5ccc6cnccc6c5)n4c3)cc2)C1 | 8.11 | 8.05 |  |  | 5.64 | 5.20 | 
N[C@@H]1CCCN(C(=O)c2ccc(-c3cn4c(-c5ccc6cnccc6c5)cnc4cn3)cc2)C1 | 7.38 | 7.57 |  |  | 5.51 | 5.49 | 
N[C@H]1CCCN(C(=O)c2ccc(-c3ccc4ncc(-c5ccc6cnccc6c5)n4c3)cc2)C1 | 8.60 | 8.60 |  |  | 5.46 | 5.17 | 
O=C(c1ccc(-c2ccc3ncc(-c4ccc5cnccc5c4)n3c2)cc1)N1CCC(N2CCCCC2)CC1 | 8.62 | 8.82 | 92.9 | 74.7 | 5.40 | 5.42 | 
N[C@H]1CCCN(C(=O)c2ccc(-c3ccc4ncc(-c5ccc6cnccc6c5)n4n3)cc2)C1 | 8.64 | 8.47 | 103 | 97.3 | 6.41 | 6.39 | Activity [7]: 9.42%; viability at 0.5 µM [8]: 44.6%; Activity [9]: 0%; Activity [10]: 19.8%; Activity [11]: 30%; inhibition [12]: 4.1%; inhibition [13]: 5.01%; inhibition [14]: 22.3%; inhibition [15]: 10.2%; inhibition [16]: 6.5%; inhibition [17]: 11.6%; viability at 0.25 µM [18]: 50.2%; Activity [19]: 45.9%; Activity [20]: 0.037%; viability at 1 µM [21]: 12.5%; Activity [22]: 9.3%; Activity [23]: 78.2%; Activity [24]: 0%
O=C(c1ccc(-c2ccc3ncc(-c4ccc5cnccc5c4)n3c2)cc1)N1CCNCC1 | 8.03 | 8.54 | 98.7 | 77.7 | 5.18 | 5.06 | 
O=C(c1ccc(-c2ccc3ncc(-c4cnc5ccccc5c4)n3c2)cc1)N1CCC(N2CCOCC2)CC1 |  |  | 40.6 | 18.7 |  |  | 
N[C@H]1CCCN(C(=O)c2ccc(-c3cn4c(-c5ccc6cnccc6c5)cnc4cn3)cc2)C1 | 7.56 | 7.71 |  |  | 5.59 | 5.28 | 
NC1CCN(C(=O)c2ccc(-c3ccc4ncc(-c5ccc6cnccc6c5)n4c3)cc2)CC1 | 8.28 | 7.77 |  |  | 5.69 | 5.08 | 
O=C(c1ccc(-c2ccc3ncc(-c4cnc5ccccc5c4)n3c2)cc1)N1CCOCC1 | 6.81 | 6.20 | 71 | 21 |  |  | 
O=C(c1ccc(-c2ccc3ncc(-c4ccc5cnccc5c4)n3c2)cc1)N1CCOCC1 | 8.15 | 7.59 | 93.7 | 106 |  |  | 
NC1CCN(C(=O)c2ccc(-c3cn4c(-c5ccc6cnccc6c5)cnc4cn3)cc2)CC1 | 7.49 | 7.73 |  |  | 5.12 | 4.92 | 
O=C(c1ccc(-c2ccc3ncc(-c4ccc5ncccc5c4)n3c2)cc1)N1CCC(N2CCCCC2)CC1 |  |  | 62.8 | 2.41 |  |  | 
